Hits are enriched below; roughly 2.3% of the tested compounds scored in any of these assays.
CR mimetic SO = yeast age-related superoxide inhibition as caloric restriction mimetic; S. cerevisiae aged cells, superoxide DHE fluorescence; hits give low values; superoxide response (% of plate mean), % at 10 µM; 330,000 compounds, 0.18% hits; AID 2690;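 active = superoxide response under a set limit, about three screen SD below normal, cut at about 65% in these data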;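 also: yeast aged for seven days with compound at 30 °C before DHE staining; 100% = average MFI of all compound-treated wells on the plate with controls excluded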
TRPC4 act = opens the mouse TRPC4 cation channel | AID 2237 | HEK293 TRPC4beta/mu-opioid, Fluo4 calcium fluorescence; hits give high values | 310,000 compounds, 0.49% hits | B-score at 10 µM;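 active = B-score above 5 SD of library B-scores, and initial fluorescence ratio not above library mean plus 5 SD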;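 also: positive B-score marks a calcium rise read as TRPC4 activation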
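Assay system: HEK293 stable line with TRPC4beta plus mu-opioid receptor. Times: dye 45 min RT, read 110 s. Measured by: kinetic Fluo4 calcium fluorescence. Measure: B score of integrated ratio. Controls: assay buffer as low control, maximal DAMGO as high control.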
TRPC6 activator = mouse TRPC6 channel activation; Q61143; HEK293-TRPC6 membrane potential dye fluorescence; hits give high values; B-score at 10 µM; 310,000 compounds, 0.13% hits; AID 2550;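 active = B-score of the integrated fluorescence ratio above library mean plus 3 SD, and starting fluorescence ratio within library mean plus 5 SD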;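 also: higher score means more depolarization so channel activation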
Target sequence (Q61143 whole entry, looked up): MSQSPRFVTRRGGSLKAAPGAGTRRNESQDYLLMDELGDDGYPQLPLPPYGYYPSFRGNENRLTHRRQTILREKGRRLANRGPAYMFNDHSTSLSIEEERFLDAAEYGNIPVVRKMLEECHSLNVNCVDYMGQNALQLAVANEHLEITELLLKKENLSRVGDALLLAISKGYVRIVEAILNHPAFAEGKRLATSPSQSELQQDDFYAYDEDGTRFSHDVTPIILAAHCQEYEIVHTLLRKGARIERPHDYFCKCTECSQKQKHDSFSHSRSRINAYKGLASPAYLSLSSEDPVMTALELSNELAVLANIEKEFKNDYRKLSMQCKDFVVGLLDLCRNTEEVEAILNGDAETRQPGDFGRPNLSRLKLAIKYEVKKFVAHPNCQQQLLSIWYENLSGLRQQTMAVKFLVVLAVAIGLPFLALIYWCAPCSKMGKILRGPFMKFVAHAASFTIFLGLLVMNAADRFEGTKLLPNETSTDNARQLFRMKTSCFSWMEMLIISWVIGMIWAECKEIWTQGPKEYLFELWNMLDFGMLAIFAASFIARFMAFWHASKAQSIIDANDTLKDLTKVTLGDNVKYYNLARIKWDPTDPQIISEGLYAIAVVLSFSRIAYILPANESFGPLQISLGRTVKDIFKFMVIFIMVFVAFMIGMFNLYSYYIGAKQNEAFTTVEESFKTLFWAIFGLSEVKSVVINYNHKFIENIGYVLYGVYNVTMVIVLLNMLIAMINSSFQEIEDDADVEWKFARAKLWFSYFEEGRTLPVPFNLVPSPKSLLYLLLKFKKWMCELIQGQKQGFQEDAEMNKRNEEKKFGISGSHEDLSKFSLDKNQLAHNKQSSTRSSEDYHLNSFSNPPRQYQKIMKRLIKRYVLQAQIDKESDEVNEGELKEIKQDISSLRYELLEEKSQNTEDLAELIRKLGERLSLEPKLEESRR
TRPC4 potent = allosterically enhances the mouse TRPC4 cation channel; Q9QUQ5; HEK293 TRPC4beta/mu-opioid, DAMGO EC20, Fluo-4 Ca2+ flux; hits give high values; AID 2227; B-score at 10 µM; 310,000 compounds, 0.42% hits;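 active = B-score of calcium response area above 5 SD of library B-scores, with initial fluorescence ratio within 5 SD of library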;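 also: B-score of integrated fluorescence ratio over time as area under calcium response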
TRPC6 inh = inhibitors of mouse TRPC6 channel | Q61143 | HEK293-TRPC6, membrane potential dye, ACh-evoked depolarization; hits give low values | B-score at 10 µM | 310,000 compounds, 1.1% hits;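 active = B-score under library mean minus 3 SD, initial fluorescence not abnormally high, positive integrated signal ratio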;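 also: B-score derived from integrated fluorescence ratio over the kinetic read; more negative B-score means stronger inhibition of depolarization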
TRPC4 inh = blocks the mouse TRPC4 cation channel; Q9QUQ5; B-score at 10 µM; 300,000 compounds, 0.39% hits; HEK293 TRPC4beta/mu-opioid, DAMGO-evoked Fluo4 calcium flux; hits give low values;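 active = B-score over 3 SD under the library average, no early fluorescence shift, positive overall ratio signal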
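Signal: kinetic Fluo4 fluorescence imaging of calcium influx. Material: stable TRPC4beta/mu-opioid receptor HEK293 cells. Probe or stimulus: DAMGO in two steps, submaximal then maximal.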
TRPC4 sel inh 2 = second check of whether TRPC6 inhibitors also affect mouse TRPC4; inhibition, % at 10 µM; HEK293 TRPC4/MOR, membrane potential dye fluorescence; channel activated by saturating DAMGO dose; AID 2776; shares compounds with TRPC6 inh; 920 compounds, 42% hits;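 active = compounds whose fluorescence signal differed from control wells by over 3 SD, either direction, in both duplicate plates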
TRPC4 spec = selectivity of TRPC6 inhibitors: effect on mouse TRPC4; activity change, negative = inhibition, % at 10 µM; HEK293 TRPC4/mu-opioid, membrane potential fluorescence; shares compounds with TRPC6 inh; 920 compounds, 61% hits;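 active = rise or fall in signal beyond 3 SD of buffer-only wells in both replicate plates, either sign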;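 also: integrated kinetic ratio of fluorescence range over baseline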
HEK293 MPD ctr 2-1 = parental HEK293 nonspecific activity of TRPC6 inhibitors, second screen; 920 compounds, 31% hits; AID 2779; signal change vs control, % at 10 µM; shares compounds with TRPC6 inh; parental HEK293 membrane potential dye fluorescence; maximal acetylcholine challenge after compound addition;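 active = membrane potential signal moving either way by over 3 SD of the maximum-effect control, in both duplicate plates, meaning non-specific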
HEK293 MPD ctr-1 = parental HEK293 nonspecific activity of TRPC6 inhibitors; parental HEK293 membrane potential dye fluorescence; shares compounds with TRPC6 inh; AID 2780; membrane potential signal change, % at 10 µM; 920 compounds, 60% hits;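 active = membrane potential signal shifting up or down by more than 3 SD of buffer-only wells, on both duplicate plates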
HEK293 MPD ctr-2 = counter-screen for TRPC6 modulators: effect in parental HEK293 cells. shares compounds with TRPC6 inh. membrane potential dye fluorescence. membrane potential signal change, % at 10 µM. 2,400 compounds, 51% hits;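 active = membrane potential signal moves up or down beyond 5 SD from buffer-only wells, on both duplicate plates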
HEK293 MPD ctr 2-2 = second counter-screen for TRPC6 modulators: effect in parental HEK293 cells; shares compounds with TRPC6 inh; membrane potential dye fluorescence; after compound, maximal acetylcholine stimulation; inhibition, % at 10 µM; 2,400 compounds, 14% hits;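 active = membrane potential signal drops by more than 5 SD from the mean control signal, in both duplicate plates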;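 also: plate controls were acetylcholine ECmax control wells for no effect and buffer only wells for full effect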
TRPC4 ctr mod = mouse TRPC4 off-target activity of TRPC6 modulators; shares compounds with TRPC6 inh; HEK293 TRPC4/mu-opioid, membrane potential fluorescence; percent change from control (negative = decrease, positive = increase), % at 10 µM; 2,400 compounds, 69% hits; AID 488927;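 active = membrane potential signal moved up or down beyond 5 SD of buffer control wells, in both duplicate plates, actives on both sides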;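 also: plate controls were assay buffer wells for no effect and DAMGO maximal-effect wells for full effect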
TRPC4 ctr inh 2 = mouse TRPC4 off-target activity of TRPC6 modulators, second screen. shares compounds with TRPC6 inh. HEK293 TRPC4/mu-opioid, membrane potential dye fluorescence; stimulated with maximal-effect DAMGO. inhibition, % at 10 µM. 2,400 compounds, 55% hits;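 active = drop in membrane potential signal beyond 5 SD of the control wells in both duplicate plates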;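 also: TRPC4 counter screen for TRPC6 hits run under conditions tuned for TRPC6 not TRPC4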
TRPC6 inh conf = confirmation of mouse TRPC6 inhibitors; shares compounds with TRPC6 inh; HEK293-TRPC6, membrane potential dye, ACh-evoked depolarization; inhibition, % at 10 µM; 3,300 compounds, 43% hits;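 active = fluorescence ratio falls more than 5 SD below the full-stimulation control mean, in both duplicate runs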;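 also: integrated fluorescence ratio of peak minus minimum over baseline after agonist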
TRPC6 act conf = confirmation of mouse TRPC6 activators; shares compounds with TRPC6 inh; AID 488961; 2,800 compounds, 11% hits; HEK293-TRPC6 membrane potential dye fluorescence, FDSS; activation, % at 10 µM;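 active = ratio signal rise beyond 5 SD above unstimulated control wells' mean, seen in both duplicate runs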;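 also: plate controls were buffer EC0 wells for no effect and acetylcholine ECmax response for full effect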
* marks the source's active call; other numbers are inactive results; i = inactive; . = no result shown; ! = not active in a repeat.

SMILES	CR mimetic SO	TRPC4 act	TRPC6 activator	TRPC4 potent	TRPC6 inh	TRPC4 inh	HEK293 MPD ctr-2	HEK293 MPD ctr 2-2	TRPC4 ctr mod	TRPC4 ctr inh 2	TRPC6 inh conf	TRPC6 act conf	others
Cc1cc(NC(=O)CSC2=Nc3ccccc3C3=NC(Cc4ccccc4)C(=O)N23)n[nH]1 (stereo not given)	90	i	i	i	i	i	.	.	.	.	.	.
COC(=O)c1ccccc1NC(=O)CN1C(=O)c2ccccc2C1=O	110	i	i	i	i	i	.	.	.	.	.	.
C[N+]1(CCCOC(=O)C2(c3ccccc3)CCCC2)CCOCC1	117	i	i	i	-5.4*	i	i	i	i	i	i	i
CC(O)(C#CCN1CCCCC1)c1ccccc1 (stereo not given)	81	i	i	i	i	i	.	.	.	.	.	.
Cn1c(CCN2CCCCC2)nc2cc([N+](=O)[O-])ccc21	95	i	i	i	-5.8*	i	-200%*	i	-32%*	38%*	i	i
N=c1c(C(=O)NCC2CCCO2)cc2c(=O)n3ccccc3nc2n1Cc1ccccc1 (stereo not given)	119	i	i	i	-7.4*	i	-125%*	78%*	-28%*	38%*	45%*	i
O=C(C1CCCN(Cc2ccccc2)C1)N1CCCCC1 (stereo not given)	103	i	i	i	i	i	.	.	.	.	.	.
CC(Nc1cc(N2CCNCC2)ccc1[N+](=O)[O-])c1ccccc1 (stereo not given)	91	75*	i	i	-7.1*	i	.	.	.	.	i	i	TRPC4 sel inh 2=72%*;TRPC4 spec=i;HEK293 MPD ctr 2-1=i;HEK293 MPD ctr-1=-182%*
COC(=O)c1cc(S(=O)(=O)NCC2CCN(Cc3cccc(F)c3)CC2)c[nH]1	78	i	i	i	i	i	.	.	.	.	.	.
CCOc1ccc(S(=O)(=O)Nc2cccc(Cl)c2)cc1	107	i	i	i	i	i	.	.	.	.	.	.
Cc1cccc(N(CC(=O)NC2CCCCC2)C(=O)c2c(C)noc2C)c1	100	i	i	i	-6*	i	118%*	i	24%*	30%*	i	.
O=C(COc1ccc(Cl)cc1Cl)Nc1ccc(CN2CCCCC2)cc1	84	i	i	i	-5.3*	i	194%*	i	34%*	54%*	i	.
CCOc1c2ccoc2nc2c(OC)c(OC)ccc12	109	i	i	i	-5.4*	i	i	i	i	i	i	.
CCCN1CCN(CCCNC(=O)c2ccc3c(=O)n(CCc4ccccc4)c(=O)[nH]c3c2)CC1	92	i	i	i	i	i	.	.	.	.	.	.
O=C(NCc1cccnc1)c1cccn2c(=O)c3sccc3nc12	111	i	i	i	-7.3*	i	.	.	.	.	i	i	TRPC4 sel inh 2=i;TRPC4 spec=-26%*;HEK293 MPD ctr 2-1=i;HEK293 MPD ctr-1=-340%*
COc1cccc(CN2CCC(n3nccc3NC(=O)CCOc3ccccc3)CC2)c1O	106	i	i	i	-10*	i	.	.	.	.	i	i	TRPC4 sel inh 2=i;TRPC4 spec=1.8%*;HEK293 MPD ctr 2-1=i;HEK293 MPD ctr-1=0.8%*
COC(=O)CC(N)c1ccc(Br)cc1 (stereo not given)	107	i	i	i	i	i	.	.	.	.	.	.
O=C(O)/C=C\C(=O)Nc1ccccc1C(=O)NCc1ccccc1	83	i	i	i	i	i	.	.	.	.	.	.
Cc1cccc(C(=O)NC(=S)Nc2ccccc2C(=O)O)c1	104	i	i	i	i	i	.	.	.	.	.	.
CC(O)CNCCNCc1c(OCc2ccccc2)ccc2ccccc12 (stereo not given)	91	i	i	i	-7.9*	i	.	.	.	.	66%*	i	TRPC4 sel inh 2=28%*;TRPC4 spec=-9.5%*;HEK293 MPD ctr 2-1=i;HEK293 MPD ctr-1=i
Cc1ccc(C)c(OCCCC(=O)NC2CCCCC2)c1	97	i	i	i	i	i	.	.	.	.	.	.
Cc1ccccc1C(=O)N/N=C/c1ccc([N+](=O)[O-])s1	129	i	12*	i	-6.1*	i	i	i	13%*	i	i	i
Cc1cc(S(=O)(=O)Nc2ccc(C(=O)NCC(c3ccco3)N3CCCCC3)cc2)ccc1F (stereo not given)	103	i	i	i	i	i	.	.	.	.	.	.
CN(Cc1ccc(F)cc1)S(=O)(=O)c1nnc(NC(=O)c2ccccc2Br)s1	146	i	17*	i	i	-6*	i	i	17%*	62%*	i	i
Cc1cccc2c(=O)cc(C)n(CC(=O)N3CCCCC3)c12	94	i	i	i	-6.2*	i	-260%*	i	-46%*	28%*	i	i
CCN(CC)CCCOC(=O)C(c1ccccc1)c1ccccc1	116	i	i	i	-7.2*	i	.	.	.	.	61%*	.	TRPC4 sel inh 2=i;TRPC4 spec=9.6%*;HEK293 MPD ctr 2-1=i;HEK293 MPD ctr-1=12%*
O=C(O)Cn1c(O)c(C=Nc2ccccc2)sc1=S	95	i	i	i	-12*!	i	.	.	.	.	i	i	TRPC4 sel inh 2=i;TRPC4 spec=i;HEK293 MPD ctr 2-1=i;HEK293 MPD ctr-1=i
COc1ccc(-c2cc(C(=O)Nc3cccnc3Cl)no2)cc1	102	i	i	i	i	i	.	.	.	.	.	.
